High-throughput results as filed in PubChem BioAssay.
Shown are actives, neighbours in structure and some others; about 1.8% of the full set was active somewhere.
B2AR ag: human beta-2 adrenergic receptor agonism by FAP; P07550; Am2.2-beta2AR cells, FAP receptor internalization, flow cytometry; response, % (no concentration beside the values); AID 504454; hit rate 0.43% among 340,000;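 active means response above a set limit, near 3 SD of response in nonfluorescent compounds, cut at about 42% in these data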
Target sequence (P07550 whole entry, looked up): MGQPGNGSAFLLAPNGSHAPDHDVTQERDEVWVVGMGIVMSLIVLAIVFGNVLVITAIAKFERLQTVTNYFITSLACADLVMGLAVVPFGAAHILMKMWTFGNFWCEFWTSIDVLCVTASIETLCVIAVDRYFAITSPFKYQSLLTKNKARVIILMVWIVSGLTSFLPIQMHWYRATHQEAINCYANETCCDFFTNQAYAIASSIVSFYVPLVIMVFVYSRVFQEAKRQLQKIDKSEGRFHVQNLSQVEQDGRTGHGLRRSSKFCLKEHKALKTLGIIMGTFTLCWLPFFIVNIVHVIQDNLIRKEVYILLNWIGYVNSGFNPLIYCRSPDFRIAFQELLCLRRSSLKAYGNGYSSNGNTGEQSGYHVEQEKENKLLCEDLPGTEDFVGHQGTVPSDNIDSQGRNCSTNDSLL
APJ ag: agonists of human APJ apelin receptor; P35414; CHO-K1 APJ PathHunter beta-arrestin, luminescence; 0% DMSO wells, 100% apelin; activation, % at 20 µM; hit rate 0.11% among 330,000;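 active means activation more than six SD over the plate average, tested at 20 µM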;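 further: 0% = DMSO alone and 100% = apelin-13 at 10 nM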
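Test system – PathHunter CHO-K1 APJ (AGTRL-1) beta-arrestin reporter cells · Input – 1000 cells/well · Compound – single test compound dose, 20 µM final, 1% DMSO · Times – compound stimulation 90 min at 25 °C, detection 60 min · Technique – beta-gal luminescence · Read-out basis – APJ–arrestin association signal · Control set – negative DMSO alone, positive Apelin-13 at 10 nM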
APJ antagonist: APJ receptor antagonism; P35414; CHO-K1 APJ beta-arrestin complementation, luminescence; inhibition, % at 20 µM; hit rate 0.32% among 330,000;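 active means inhibition above about 40% at 20 µM, limit read from the data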;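 further: cells challenged with 10 nM apelin-13 agonist together with compound; plate controls were apelin-13 plus DMSO wells for no effect and DMSO wells lacking apelin-13 for full effect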
EBI2 block: antagonists of human EBI2 receptor | P32249 | EBI2 beta-arrestin recruitment, luminescence, 7a,25-OHC stimulated | inhibition, % at 5 µM | hit rate 0.81% among 360,000 | AID 651636; in the data active means inhibition above about 38%;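 further: enzyme fragment complementation signal reports receptor beta-arrestin coupling in cells; 0% = agonist plus DMSO wells and 100% = wells without agonist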
CCR6 antag: antagonists of human CCR6 receptor | P51684 | CHO-K1 CCR6 PathHunter beta-arrestin, luminescence, CCL20-stimulated | inhibition, % at 20 µM | hit rate 0.49% among 340,000 | AID 493098;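 active means compounds whose inhibition of the agonist-driven luminescence signal at 20 µM reaches about 50%, limit read from the data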;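 further: cells stimulated with CCL20 at 14 nM final; plate controls were DMSO with CCL20 for no effect and DMSO without agonist for full effect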
CXCR6 block: inhibitors of human CXCR6 receptor. CHO-K1 PathHunter CXCR6 beta-arrestin, luminescence. inhibition, % at 20 µM. hit rate 0.36% among 360,000; in the data active means inhibition above about 34%, passing the limit was not always enough;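 further: antagonist mode with CXCL16 agonist at 10 nM final; 0% = 10 nM CXCL16 with DMSO and 100% = unstimulated wells without agonist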
EBI2 conf: EBI2 (human) antagonism, single concentration confirmation; hit rate 29% among 2,400; inhibition, % at 5 µM; EBI2 beta-arrestin luminescence, 7a,25-OHC antagonism; shares compounds with EBI2 block;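 active means inhibition of at least 50%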
EBI2 ag: activates EBI2, counter-screen for EBI2 antagonists; shares compounds with EBI2 block; EBI2-expressing cells, agonist mode, luminescence, 60 min; 0% vehicle, 100% 7α,25-dihydroxycholesterol control; activation, % at 5 µM; 2,400 tested, under 10 active; AID 652000;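 active means activation of at least 50%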
bGal cs: counter-screen for EBI2 antagonists: E. coli beta-galactosidase inhibition; inhibition, % at 5 µM; hit rate 1% among 2,400; purified beta-galactosidase, luminescent Galacton Star, 15 min; AID 652176; shares compounds with EBI2 block;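 active means replicate-average signal at least 3 plate SD below neutral wells, shown as high inhibition, flagging enzyme-inhibiting false positives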;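 further: 0% = DMSO wells with enzyme and 100% = wells lacking enzyme; higher means stronger loss of beta-gal luminescence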
* = called active by the depositor; . = no result given.

SMILES	B2AR ag	APJ ag	APJ antagonist	EBI2 block	CCR6 antag	CXCR6 block	EBI2 conf	EBI2 ag	bGal cs
CC(C)(C)c1ccc(C(=S)N2CCN(c3ccccc3)CC2)cc1	9.1	-1.7	20.3	58.5*	17.3	6.5	46.5	-2.3	-10.7
Cc1ccc(OCC(=O)N/N=C/c2cn[nH]c2-c2ccc(Cl)c(Cl)c2)cc1	3.5	13.1	-16.5	7.7	-19.3	-19.6	.	.	.
CCOC(=O)N1CCN(C(=O)NC2CCCCC2)CC1	-4.5	-0.1	3.5	-4.5	-10.7	-0.3	.	.	.
CC(=O)c1ccc(N2CCN(C(=O)c3cc4c(C)nc5ccccc5c4o3)CC2)cc1	2.1	3.8	-13.0	-1.6	-1.5	-19.1	.	.	.
CC(NC(=O)C(=O)NCCc1c[nH]c2ccccc12)c1ccccc1 (configuration not stated)	-10.2	1.4	4.6	60.8*	-0.8	13.8	34.0	0.7	7.2
Oc1cccc(-c2nc3c4c(ncn3n2)-c2ccccc2CC42CCCC2)c1	9.1	-0.4	-18.7	46.7*	-8.2	-7.6	30.7	2.1	9.0
CCCNC(=O)c1cc2c(c(-c3cccc(-c4ccc(F)cc4)c3)n1)[C@@H](CCO)N(S(=O)C(C)(C)C)C2 (some centres not stated)	.	.	.	-6.5	.	-1.2	.	.	.
O=C(CSc1ccc2ccccc2c1)N1CCN(c2ccc(O)cc2)CC1	-5.1	-6.9	-1.6	8.8	-2.4	-24.7	.	.	.
CCOC(=O)C(=O)N(C)c1c(CC)nc2c(OCc3cc(Cl)cc(Cl)c3)cccn12	.	.	.	-7.2	.	8.0	.	.	.
CNc1cncc(-c2cccc(C(=O)NC3CC3)c2)n1	.	.	.	-1.3	.	-0.2	.	.	.
O=C(c1ccc2ccccc2c1O)N1CCCCC1	.	.	.	-9.7	.	-7.1	.	.	.
OC(CC1CC12c1ccccc1-c1ncccc12)(c1ccccc1)c1ccccc1 (configuration not stated)	7.3	0.2	-4.7	47.1*	13.6	15.4	39.4	-0.2	3.5
Cc1ccc(S(=O)(=O)N2CCN(C(=O)c3ccc4ccccc4n3)CC2)c(C)c1	5.8	-1.6	-13.0	54.6*	2.2	2.9	45.4	1.2	6.5
COCCCn1c(Cc2csc(Nc3ccc(F)cc3)n2)nnc1SCC(N)=O	-7.9	3.5	-3.8	-1.9	-1.4	-1.0	.	.	.
Nc1ccccc1NC1=CC(=O)CC(c2ccccc2)C1 (configuration not stated)	.	-1.6	9.0	.	.	.	.	.	.
CCOc1ccc(CCN2C(=S)N([C@@H](CC(C)C)CN3CCC[C@@H]3CN3C(=S)NC[C@@H]3CC(C)C)C[C@@H]2Cc2ccc(O)cc2)cc1	.	.	.	47.3*	.	9.9	23.5	0.2	4.3
COc1ccc(OCC(=O)N2CCN(S(=O)(=O)c3ccc(Cl)s3)CC2)cc1	-1.7	-2.8	6.1	87.0*	6.4	-17.1	79.3*	1.3	2.3
NNC(=O)CSc1nc(-c2ccccc2)cn1-c1ccccc1	-7.3	-1.6	-4.4	0.5	-2.0	-2.3	.	.	.
COc1ccc(N2CCN(C(=O)c3ccc4c(c3)CC(c3ccccc3)OC4=O)CC2)cc1 (configuration not stated)	-9.1	-9.0	21.2	91.3*	8.8	5.3	78.4*	-0.4	5.9
Cc1cccc(NC(=O)/C=C/c2ccc([N+](=O)[O-])s2)c1	-11.5	.	.	26.4	3.0	9.9	.	.	.
COc1cccc(CN2CCC(C)(Oc3cccc(Cl)c3)C2)c1OC (configuration not stated)	.	.	.	12.5	.	-2.7	.	.	.
NC(=O)CSc1nnc(Cc2csc(Nc3ccc(F)cc3)n2)n1Cc1ccccc1	-9.0	-6.1	2.5	63.2*	5.4	4.2	39.7	-0.5	6.6
Cc1nc2c(OCc3ccc(Cl)cc3Cl)cccn2c1N(C)Cc1cccs1	.	.	.	42.0*	.	24.8	29.4	-0.7	-12.4
